# Results as given in article PMC5990500 (Neurology and Therapy, 2017).
# Where two headings read alike, the source gives them in different places.
# What was measured:
# [1] = test system: cGMP; conditions: cited from earlier work
# [2] = test system: healthy male volunteers; conditions: cited from earlier work
# [3] = test system: memory performance; conditions: cited from earlier work
# [4] = assay type: in vivo, human
# In short: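 Randomized, double-blind, placebo-controlled study in DSM-IV schizophrenia patients (18–55 y, clinically stable, on one antipsychotic). Plasma AUC0−∞, Cmax and tmax taken on day 1, and AUCtau,ss, Cmax,ss and tmax,ss at steady state (day 14). Dose proportionality was fitted by log-log linear regression.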
# [5] = test system: cGMP; conditions: healthy male volunteers, single oral dose; cited from earlier work
# [6] = test system: rat hippocampal slices; conditions: application to rat hippocampal slices; cited from earlier work
# [7] = healthy male volunteers, single oral dose; cited from earlier work
# [8] = test system: patients with mild-to-moderate schizophrenia; experiment: Safety and tolerability; assay type: in vivo, human
# In short: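 Patients were randomized 1:1:1:1 to oral test compound (25, 50 or 100 mg) or placebo once daily for 14 days, double-blind. Assessments were AEs, vital signs, 12-lead ECG, clinical laboratory tests, physical examination, CGI-I, PANSS, C-SSRS, Snellen visual acuity and Ishihara colour vision. End-of-treatment visit came 7–14 days after the last dose. All dosed patients were included, and results were summarized descriptively.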
# [9] = test system: patients with mild-to-moderate probable Alzheimer's disease; conditions: cited from earlier work
# [10] = steady state vs single dose, 25 to 100 mg
# [11] = phase II placebo-controlled study
structure (smiles),measurement,setting,value
O=c1[nH]c(Cc2ccccn2)nc2c1cnn2C1CCOCC1 [BI 409306],cGMP in rat cerebrospinal fluid (CSF) and prefrontal cortex,[1],dose-dependent increase
same,frequency of eye disorders,[2]; healthy male Chinese and Japanese subjects receiving BI 409306,29.8%
same,time to resolution of visual AEs / eye disorders,[2]; healthy male volunteers,1 to 2 h
same,memory performance,[3],improved memory performance
same,dose proportionality of exposure,[4]; 25- to 100-mg dose range,dose-proportional from 50 to 100 mg
same,gCV% of exposure (inter-individual variability),[4]; CYP2C19 µM predicted phenotype,154%
same,gCV% of exposure (inter-individual variability),[4]; CYP2C19 EM predicted phenotype,152%
same,gCV% of exposure (inter-individual variability),[4]; CYP2C19 IM predicted phenotype,48.4%
same,exposure by CYP2C19 predicted phenotype,"[4]; IM, EM, UM patients","highest in patients with the CYP2C19 IM predicted phenotype, followed by EM and UM patients"
same,half-life,"[4]; human, plasma, oral",66 to 111 min
same,"gCV of AUC0−∞ (inter-individual variability), range over dose groups",[4]; single dose,98.4% to 108%
same,"gCV of C max (inter-individual variability), range over dose groups",[4]; single dose,73.3% to 106%
same,time to reach C max,"[4]; single dose, across 25, 50, 100 mg",30 to 45 min
same,"gCV of AUCtau,ss (inter-individual variability), range over dose groups",[4]; steady state,86.8% to 112%
same,"gCV of C max,ss (inter-individual variability), range over dose groups",[4]; steady state,74.4% to 90.9%
same,"accumulation ratio AUC, range over dose groups",[4]; [10],0.758–1.13
same,"accumulation ratio C max, range over dose groups",[4]; [10],0.768–1.40
same,cGMP in the CSF,[5],dose- and concentration-dependent increase
same,effect on long-term potentiation (LTP),[6],significant enhancement of long-term potentiation
same,maximum concentration in CSF as % of the maximum plasma concentration,[7],28.31%
same,mean change from baseline in total PANSS score,"[8]; 25 mg qd, day 7",−0.1
same,mean change from baseline in total PANSS score,"[8]; 25 mg qd, day 13",2.3
same,"mild suicidal ideation after treatment initiation (C-SSRS score = 1), patients",[8]; 50 mg qd,one patient
same,mean change from baseline in total PANSS score,"[8]; 50 mg qd, day 7",−0.2
same,mean change from baseline in total PANSS score,"[8]; 50 mg qd, day 13",0.0
same,mean change from baseline in total PANSS score,"[8]; 100 mg qd, day 7",−1.4
same,mean change from baseline in total PANSS score,"[8]; 100 mg qd, day 13",−3.6
same,effect on mean pupil diameter relative to placebo,"[8]; 25, 50, 100 mg qd",negligible effect
same,"CGI-I, overall disease status","[8]; 25, 50, 100 mg qd 14 days",no change or minimal improvement
same,"changes in laboratory parameters, vital signs, or ECGs","[8]; 25, 50, 100 mg qd 14 days",No clinically relevant or dose-related changes
same,"deaths, serious AEs, discontinuation due to AEs","[8]; 25, 50, 100 mg qd 14 days","no deaths, serious AEs or discontinuation due to AEs"
same,intensity of AEs,"[8]; 25, 50, 100 mg qd 14 days",mild
same,tolerability,"[8]; 25, 50, 100 mg qd 14 days",well tolerated
same,color discrimination (Ishihara plates),[8]; all treatment groups,normal at maximum time points in all the patients
C[C@@H]1CN(Cc2ncccn2)C[C@H]1c1nc2c(cnn2C2CCOCC2)c(=O)[nH]1 [PF-04447943],"efficacy vs placebo in cognition, behavior, clinician-rated global change",[9]; 12-week treatment,not more effective than placebo
same,estimated median exposure relative to the IC50,[9]; [11],remained above the IC50 for the entire dosing duration
same,maximal concentrations relative to the IC50,[9]; [11],approximately five times the IC50
